In ChEMBL document CHEMBL4130564, “Indolylalkyltriphenylphosphonium Analogues Are Membrane-Depolarizing Mycobactericidal Agents” (ACS Med Chem Lett, 2017):
Calls of active or inactive are those of the source. The calls are words filed in the database; no cut-off is given here.

How the values were obtained:
[1] = test system: Mycobacterium tuberculosis; experiment: Antibacterial activity against Mycobacterium bovis BCG ATCC 35734 after 5 days by broth dilution method; format: functional; settings: BCG str. ATCC 35743, 120 h
How it was run: (§1)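 Broth dilution; growth read by turbidity; MIC50 and MIC90 are the concentrations reducing growth by 50% and 90% relative to untreated controls; average of two or more separate determinations.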

[2] = test system: Mycobacterium bovis BCG str. ATCC 35743; experiment: Inhibition of NDH2 in Mycobacterium bovis BCG ATCC 35734 assessed as reduction in oxygen consumption at 80 uM after 1 hr by methylene blue-based assay
How it was run: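 Mid-log M. bovis BCG cultures in 7H9 medium were exposed to compound, then methylene blue was added (0.001%) and the tubes were incubated oxygen-free at 37 °C for […]. Oxygen use was read as methylene blue decolorization. Controls were medium-only tubes and drug-free culture.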

[3] = test system: Mycobacterium tuberculosis; experiment: Bactericidal activity against Mycobacterium bovis BCG ATCC 35734 assessed as increase in propidium iodide uptake at 4 uM after 1 to 5 days by flow cytometry; format: functional, organism-based; settings: BCG str. ATCC 35743
[4] = test system: Mycobacterium tuberculosis; experiment: Bactericidal activity against Mycobacterium bovis BCG ATCC 35734 assessed as reduction in colony forming units at 4 uM after 1 to 5 days by time kill assay; format: functional, organism-based; settings: BCG str. ATCC 35743
[5] = test system: Mycobacterium tuberculosis; experiment: Bactericidal activity against Mycobacterium bovis BCG ATCC 35734 assessed as reduction in membrane potential by measuring red to green fluorescent ratio at 0.08 uM measured at 20 mins to 3 hrs by DiOC2-dye based fluorescence assay; format: functional, organism-based; settings: BCG str. ATCC 35743
[6] = test system: Mycobacterium tuberculosis; experiment: Bactericidal activity against Mycobacterium bovis BCG ATCC 35734 assessed as reduction in membrane potential by measuring red to green fluorescent ratio at 12 uM measured after 1 to 5 days by DiOC2-dye based fluorescence assay; format: functional, organism-based; settings: BCG str. ATCC 35743
How it was run: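 Membrane potential in treated BCG cultures tracked as DiOC2 red/green fluorescence ratio over extended exposure of 1, 3 and 5 days.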

[7] = test system: Mycobacterium tuberculosis; experiment: Bactericidal activity against Mycobacterium bovis BCG ATCC 35734 assessed as suppression of reductive capacity by measuring decrease in formazan formation after 0.5 to 1 hr by MTT reduction assay; format: functional, organism-based; settings: BCG str. ATCC 35743
How it was run: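 BCG cultures exposed to 0.2–100 μM for 30 min and 1 h, then MTT added; formazan production read at 595 nm against drug-free basal absorbance; CCCP 100 μM reference; representative of two independent experiments.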

Vero C1008 = experiment: Cytotoxicity against African green monkey Vero E6 cells assessed as reduction in cell viability after 48 hrs by cell titre 96 aqueous one solution-based assay; settings: Chlorocebus sabaeus, Vero C1008, 48 h
How it was run: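 Vero cell viability was compared with untreated control cells. IC50 was taken as the concentration giving 50% loss of viability, averaged over two or more separate determinations.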

Lipid bilayer = experiment: Binding affinity to DMPG vesicles assessed as increase in melting transition temperature by differential scanning calorimetric analysis
How it was run: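 Compound-loaded vesicles of negatively charged dimyristoylphosphatidylglycerol, used as a bacterial membrane surrogate, were scanned by differential scanning calorimetry. The gel-to-liquid melting endotherm was read for melting temperature (Tm) and calorimetric enthalpy (ΔH).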

[8] = test system: Mycobacterium tuberculosis; experiment: Antibacterial activity against Mycobacterium tuberculosis H37Rv ATCC 27294 after 7 days by broth dilution method; format: functional; settings: H37Rv ATCC 27294, 168 h; how it was run: as §1
[9] = test system: Mycobacterium tuberculosis; experiment: Bactericidal activity against Mycobacterium bovis BCG ATCC 35734 assessed as increase in propidium iodide uptake at 6 uM after 1 to 5 days by flow cytometry; format: functional, organism-based; settings: BCG str. ATCC 35743
[10] = test system: Mycobacterium tuberculosis; experiment: Bactericidal activity Mycobacterium bovis BCG ATCC 35734 assesses as cell death at 15 times MIC90 after 1 hr in presence of methylene blue; format: functional, organism-based; settings: BCG str. ATCC 35743
[11] = test system: Mycobacterium tuberculosis; experiment: Bactericidal activity against Mycobacterium bovis BCG ATCC 35734 assessed as reduction in oxygen consumption at 10 times MIC90 after 1 hr by methylene blue-based assay; format: functional, organism-based; settings: BCG str. ATCC 35743
[12] = test system: Mycobacterium tuberculosis; experiment: Bactericidal activity against Mycobacterium bovis BCG ATCC 35734 assessed as reduction in colony forming units after 5 days; format: functional, BCG str. ATCC 35743
[13] = test system: Mycobacterium tuberculosis; experiment: Bactericidal activity against Mycobacterium bovis BCG ATCC 35734 assessed as reduction in colony forming units at 6 uM after 1 to 5 days by time kill assay; format: functional, organism-based; settings: BCG str. ATCC 35743
[14] = test system: Mycobacterium tuberculosis; experiment: Bactericidal activity against Mycobacterium bovis BCG ATCC 35734 assessed as reduction in oxygen consumption at 15 times MIC90 after 1 hr by methylene blue-based assay; format: functional, organism-based; settings: BCG str. ATCC 35743
[15] = test system: Mycobacterium tuberculosis; experiment: Bactericidal activity against Mycobacterium bovis BCG ATCC 35734 assessed as reduction in membrane potential by measuring red to green fluorescent ratio at 12 uM measured at 20 mins to 3 hrs by DiOC2-dye based fluorescence assay; format: functional, organism-based; settings: BCG str. ATCC 35743
[16] = test system: Mycobacterium tuberculosis; experiment: Bactericidal activity against Mycobacterium bovis BCG ATCC 35734 assessed as cell elongation at 12 uM after 1 to 5 days by acid-fast staining-based light microscopy; format: functional, organism-based; settings: BCG str. ATCC 35743
[17] = test system: Mycobacterium tuberculosis; experiment: Bactericidal activity against Mycobacterium bovis BCG ATCC 35734 assessed as reduction in oxygen consumption at 5 times MIC90 after 1 hr by methylene blue-based assay; format: functional, organism-based; settings: BCG str. ATCC 35743
[18] = Hemolytic activity against human RBC after 1 hr; format: ADME, cell-based, Erythrocyte; settings: human red blood cells (erythrocytes)
How it was run: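 Human red blood cells were exposed to compound, and lysis was scaled against Triton X-100 (2% v/v), taken as 100% hemolysis. HC50 was the concentration lysing 50% of cells, averaged over two or more separate determinations.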

[19] = test system: Mycobacterium tuberculosis; experiment: Bactericidal activity against Mycobacterium bovis BCG ATCC 35734 assessed as reduction in colony forming units at 1.6 uM after 1 to 5 days by time kill assay; format: functional, organism-based; settings: BCG str. ATCC 35743
[20] = test system: Mycobacterium tuberculosis; experiment: Bactericidal activity against Mycobacterium bovis BCG ATCC 35734 assessed as increase in propidium iodide uptake at 1.6 uM after 1 to 5 days by flow cytometry; format: functional, organism-based; settings: BCG str. ATCC 35743

| Structure (SMILES) | MIC50 [1] | MIC90 [1] | also measured |
| --- | --- | --- | --- |
| c1ccc(CCCCCC[P+](c2ccccc2)(c2ccccc2)c2ccccc2)cc1 | 5.2 µM | 11.6 µM |  |
| Fc1ccc2ccn(CCCCC[P+](c3ccccc3)(c3ccccc3)c3ccccc3)c2c1 | 3 µM | 5 µM |  |
| Fc1cccc2c1ccn2CCCCC[P+](c1ccccc1)(c1ccccc1)c1ccccc1 | 3 µM | 5 µM |  |
| COc1ccc2ccn(CCC[P+](c3ccccc3)(c3ccccc3)c3ccccc3)c2c1 | 7 µM | 15 µM |  |
| CCCCCCCCCC[P+](c1ccccc1)(c1ccccc1)c1ccccc1 | 3.9 µM | 6 µM |  |
| Fc1ccc2c(ccn2CCC[P+](c2ccccc2)(c2ccccc2)c2ccccc2)c1 | 8 µM | 17 µM |  |
| CSc1ccc2c(c1)N(CCC1CCCCN1C)c1ccccc1S2 (stereo unspecified) |  |  | inhibition [2]: Active |
| O=[N+]([O-])c1cccc2ccn(CCCCC[P+](c3ccccc3)(c3ccccc3)c3ccccc3)c12 | 1 µM | 2 µM |  |
| CCCCCCCCn1cc(CN2CCC3(CCc4ccccc43)CC2)c2ccc(OC)cc21 |  |  | Activity [3]: Active; Activity [4]: Active |
| O=[N+]([O-])c1ccc2c(ccn2CCCCC[P+](c2ccccc2)(c2ccccc2)c2ccccc2)c1 | 3 µM | 5 µM |  |
| CO[C@H]1/C=C/O[C@@]2(C)Oc3c(C)c(O)c4c(O)c(c(/C=N/N5CCN(C)CC5)c(O)c4c3C2=O)NC(=O)/C(C)=C\C=C\[C@H](C)[C@H](O)[C@@H](C)[C@@H](O)[C@@H](C)[C@H](OC(C)=O)[C@@H]1C |  |  | Activity [5]: inactive |
| COc1cccc2ccn(CCCCC[P+](c3ccccc3)(c3ccccc3)c3ccccc3)c12.[I-] | 2 µM | 3 µM | Activity [6]: Active; Activity [7]: Dose-dependent effect; IC50 (Vero C1008): 18 µM; ΔTm (Lipid bilayer): 1 °C; MIC50 [8]: 2 µM; MIC90 [8]: 6 µM; Activity [9]: Active; Activity [10]: Toxic; Activity [11]: Active; MBC99 [12]: 3 µM; MBC ([12]; Mycobacterium tuberculosis, BCG ATCC 35734, 120 h, read-out: MBC99.9): 6 µM; Activity [13]: Active; Activity [14]: Active; Activity [15]: Active; Activity [16]: Active; Activity [17]: inactive; HC50 at 1 h [18]: > 300 µM |
| Fc1ccc2ccn(CCC[P+](c3ccccc3)(c3ccccc3)c3ccccc3)c2c1 | 6 µM | 12 µM |  |
| COc1ccc2c(ccn2CCC[P+](c2ccccc2)(c2ccccc2)c2ccccc2)c1 | 10 µM | 23 µM |  |
| Fc1cccc2c1ccn2CCC[P+](c1ccccc1)(c1ccccc1)c1ccccc1 | 6 µM | 12 µM |  |
| COc1ccc2c(ccn2CCCCC[P+](c2ccccc2)(c2ccccc2)c2ccccc2)c1 | 5 µM | 10 µM |  |
| NNC(=O)c1ccncc1 |  |  | Activity [19]: Active; Activity [20]: inactive |
| Fc1ccc2c(ccn2CCCCC[P+](c2ccccc2)(c2ccccc2)c2ccccc2)c1 | 3 µM | 5 µM |  |
